Only some compounds are listed: those with a hit (about 1.1% of all), similar ones and a draw of the others.
Diaphorase act – diaphorase activation or chemical reduction counter-screen; Diaphorase/resazurin coupled assay, resorufin fluorescence, 16 min; stronger effect = higher value; 1 = vehicle wells, 0 = NADH-free wells; activation factor at 20 µM; AID 1229; 190,000 tested, 0.005% active;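 active = diaphorase activity raised at least twofold by the compound at 20 µM; inactive = activation factor below 2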
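System – purified diaphorase enzyme from Clostridium kluyveri · Input – enzyme 0.07 U/mL final · Also added – final NADH 0.114 mM, resazurin 0.1 mM · Measured by – fluorescence of resorufin, 544 nm excitation, 590 nm emission · Timing – 16 min enzyme reaction, ambient temperature · Measure – resorufin increase flagging diaphorase activators or reducers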
G6PDH counter – inhibits Leuconostoc G6PDH, flagging false hits in G6PDH-based assays | Purified L. mesenteroides G6PDH, diaphorase/resazurin coupled fluorescence, 45 min | inhibition, % at 5 µM | 200,000 tested, 0.12% active; in the data active = inhibition above about 50%
PMI activator – increases human mannose-6-phosphate isomerase activity; purified human PMI, coupled resazurin fluorescence, 20 min; stronger effect = higher value; 1 = vehicle control, 0 substrate-free wells; activation factor at 20 µM; 190,000 tested, 0.005% active; AID 1214;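 active = activation factor of 2 or more at 20 µM, relative to plate controls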
Target sequence (P34949 whole entry, looked up): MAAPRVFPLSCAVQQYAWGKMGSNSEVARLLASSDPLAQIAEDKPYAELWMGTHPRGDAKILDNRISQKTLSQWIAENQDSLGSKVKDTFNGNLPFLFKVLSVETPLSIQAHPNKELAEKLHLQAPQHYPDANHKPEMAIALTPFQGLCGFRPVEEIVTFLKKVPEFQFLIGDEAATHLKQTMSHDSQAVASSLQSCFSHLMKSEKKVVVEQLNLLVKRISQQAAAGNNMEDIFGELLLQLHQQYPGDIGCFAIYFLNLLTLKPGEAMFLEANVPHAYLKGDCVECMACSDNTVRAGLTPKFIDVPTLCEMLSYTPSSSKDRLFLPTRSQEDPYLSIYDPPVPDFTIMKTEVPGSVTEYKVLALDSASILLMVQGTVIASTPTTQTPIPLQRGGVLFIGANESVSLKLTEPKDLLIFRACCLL
PMI act hi M6P – increases human PMI activity with near-saturating mannose 6-phosphate; P34949; coupled PMI enzyme assay, resazurin fluorescence, 20 min; stronger effect = higher value; 1 = untreated enzyme, 0 = substrate-free blank; activation factor at 20 µM; 190,000 tested, 0.34% active;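 active = activation factor of 2 or more at 20 µM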
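Test system: human PMI in coupled enzyme assay; Input: PMI at 15 ng/mL final; Medium: HEPES buffer, pH 7.4; Schedule: 20 min incubation at room temperature; Technique: resorufin fluorescence at Ex 544/Em 590 nm; Compound: 20 µM single dose; Probe or stimulus: Near-saturating mannose-6-phosphate, 1.0 mM.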
Diaph inh CS – diaphorase inhibition or chemical oxidation counter-screen; diaphorase resazurin-to-resorufin fluorescence, NADH, 16 min; bacterial (C. kluyveri) enzyme, not human; inhibition, % at 20 µM; 190,000 tested, 0.69% active; AID 1217;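 active = primary screen inhibition at 20 µM above a set limit, cut at about 50% in these data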;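 also: plate controls were DMSO with full reaction for no effect and wells lacking NADH for full effect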
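Benchmarks: positive control wells lacking NADH, neutral wells with DMSO only. System: bacterial diaphorase enzyme (C. kluyveri). Input: 0.14 U/mL diaphorase, enzyme working solution. Detection: resorufin fluorescence, excitation 544 nm, emission 590 nm. Times: 16-min room-temperature incubation before reading.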
* = called active by the depositor.

SMILES | Diaphorase act | G6PDH counter | PMI activator | PMI act hi M6P | Diaph inh CS
O=C(NNc1nc(N2CCOCC2)nc(N2CCOCC2)n1)Nc1ccc(Cl)cc1 | 1 | -5.8 | 1 | 1 | 2.8
COC(=O)COc1ccc(S(=O)(=O)N2CCc3ccccc3C2)cc1C | 0.8 | -0.2 | 1 | 1 | 19.4
CCCC[n+]1ccn(C2=C([O-])c3ccccc3C(=O)/C2=N\S(=O)(=O)c2ccccc2)c1 | 0.9 | 56.3* | 0.9 | 0.5 | 12.0
Cc1ccccc1NC(=O)c1sc2nc3c(c(-c4ccco4)c2c1N)CCC3 | 0.5 | 6.3 | 1.1 | 0.8 | 52.7*
Cc1cc(C)n(-c2ccc(N3CCOCC3)nn2)n1 | 0.9 | 30.2 | 0.9 | 0.9 | 8.9
CCCCC[n+]1ccn(-c2nc3ccccc3nc2[N-]S(=O)(=O)c2ccc(C)cc2)c1 | 0.9 | -1.1 | 0.9 | 0.9 | 5.5
CCOc1ccc(C/C(O)=C2\C(=O)CC(C)(C)CC2=NCC(=O)O)cc1OCC | 1 | 5.9 | 1.1 | 1.1 | 1.2
COc1ccc(CCNC(=O)CC2Nc3ccccc3NC2=O)cc1 (stereo unspecified) | 0.7 | 16.8 | 1 | 0.8 | 27.2
COc1ccc2[nH]c(=O)c(C(c3nnnn3CC3CCCO3)N3CCc4ccccc4C3)cc2c1 (stereo unspecified) | 0.5 | 5.0 | 1.4 | 1.3 | 52.1*
COc1ccc(OC)c(NC(=O)Cc2coc3ccc4ccccc4c23)c1 | 0.7 | 0.9 | 0.8 | 0.8 | 26.4
Cc1ccc2[nH]c(=O)c(C(c3nnnn3CC3CCCO3)N3CCc4ccccc4C3)cc2c1 (stereo unspecified) | 0.4 | 11.3 | 0.8 | 1.1 | 62.8*
COc1cc(Cl)cc(/C=N/NC(N)=O)c1O | 0.7 | 53.5* | 0.6 | 0.5 | 26.2
C=CCn1c(C)cc(C2=NNC(=NCc3ccccc3)SC2)c1C | 1 | 5.5 | 1.2 | 1.1 | -4.5
O=C1NCCCc2c1oc1ccc(O)cc21 | 1.1 | 10.5 | 1.1 | 1 | -14.3
CC(=O)N=Cc1c(C)c(C#N)c(=O)n(C)c1O | 0.7 | 7.7 | 1 | 0.5 | 29.2
Cn1c(O)c(/C=N/Nc2ccccc2)c(=O)n(C)c1=O | 1 | 2.8 | 1.7 | 2.6* | 4.4
COc1cccc(C(=O)COC(=O)c2n[nH]c(=O)c3ccccc23)c1 | 1 | 4.1 | 1 | 0.9 | 0.0
Cc1c(/C=N/Nc2ccc(F)cc2)c(O)n(C)c(=O)c1C#N | 0.4 | 25.7 | 1.1 | 1.1 | 55.6*
O=C(NNC1=NC2(CCCC2)Cc2ccccc21)c1ccncc1 | 1 | 0.1 | 1.1 | 1 | 0.3
CCC1=NN2C(=N)/C(=C\c3cccn3-c3cccc(Cl)c3)C(=O)N=C2S1 | 0.4 | 0.5 | 0.9 | 1 | 59.2*
Nc1ccc(C(CC(=O)O)n2cccc2)cc1 (stereo unspecified) | 0.9 | 3.2 | 0.9 | 0.8 | 13.2
O=C1NCCC/C1=N/Nc1ccc(F)cc1 | 0.9 | 16.3 | 1.6 | 2.2* | 9.4
COC(=O)[C@H](C)NC(=O)Nc1ccccc1C(F)(F)F | 0.9 | 2.4 | 0.9 | 0.9 | 6.3
Cc1ccc(OCC(=O)NN=C2c3ccccc3-c3ccccc32)cc1 | 1.1 | 2.7 | 1.1 | 1.1 | -6.7
COc1ccc(C(=O)C2CCCN(C(=O)COc3ccc(C(C)=O)cc3)C2)cc1F (stereo unspecified) | 0.3 | 13.7 | 0.4 | 0.6 | 70.4*
SMILES | Diaphorase act | G6PDH counter | PMI activator | PMI act hi M6P | Diaph inh CS
Cc1ccc(OCC(=O)NC(=S)Nc2ccc(Br)cn2)cc1C | 1 | -0.7 | 1 | 1 | -1.8
CC(C)(C)C1CCC(=NNC(=O)C(=O)NCc2cccnc2)CC1 (stereo unspecified) | 1 | 6.2 | 1 | 0.9 | 1.1
O=C1NCCCC2c3cc(O)c4ccccc4c3OC12N1CCCCC1 (stereo unspecified) | 0.5 | 55.5* | 0.8 | 0.5 | 46.2
Cc1ccc2[nH]c(=O)c(C(c3nnnn3Cc3ccccc3)N3CCc4ccccc43)cc2c1 (stereo unspecified) | 0.5 | 30.1 | 0.8 | 1 | 47.0
O=C(COC(=O)c1ccc2c(c1[N+](=O)[O-])C(=O)c1ccccc1C2=O)NC1CC1 | 0.7 | 55.3* | 1.3 | 0.9 | 27.3
CN1CCc2cccc3c2[C@H]1Cc1ccc(O)c(O)c1-3 | 0.2 | 43.8 | 0.2 | 0.3 | 78.0*
Cc1cc(C(F)(F)F)nc(SCCN2CCOCC2)c1C#N | 1 | 3.0 | 1.7 | 2.2* | 2.9
O=C(O)c1ccc(N2C(=O)/C(=C/c3ccc(-c4ccc([N+](=O)[O-])cc4)o3)C=C2c2ccccc2)cc1 | 0.4 | 2.2 | 1.2 | 1.3 | 56.8*
COc1ccccc1Nc1nnc(SCc2cc(=O)n3cc(C)ccc3n2)s1 | 0.9 | 7.8 | 1 | 1.1 | 14.2
COc1cc(/C=C2\SC(=O)N(c3cccc(Cl)c3)C2=O)cc([N+](=O)[O-])c1O | 0.4 | 2.2 | 1 | 0.9 | 64.2*
Cc1ccc2[nH]c(=O)c(C(c3nnnn3C3CCCC3)N3CCCc4ccccc43)cc2c1 (stereo unspecified) | 0.4 | 0.2 | 0.4 | 0.4 | 62.1*
COc1ccc2cc(/C=C3\SC(=S)NC3=O)c(N3CCOCC3)nc2c1 | 0.4 | 3.3 | 1 | 1.1 | 58.3*
CCCCC[n+]1ccn(C2=C([O-])c3ccccc3C(=O)/C2=N\S(=O)(=O)c2ccccc2)c1 | 0.9 | 54.9* | 0.9 | 0.5 | 5.7
O=C(CN1CCCCCCC1)N/N=C/c1ccc(F)c(F)c1 | 1 | 0.9 | 1.1 | 0.9 | 3.7
CSCCC(NC(=O)c1ccc(Cl)cc1)C(=O)NC(C)(C)C (stereo unspecified) | 0.9 | 10.5 | 1.1 | 1.1 | 6.7
O=C(CCC1CCCC1)N[C@@H](Cc1ccc(O)cc1)C(=O)O | 1 | 7.3 | 1.1 | 1 | 0.9
Cc1cccc(-n2c(SCC(=O)N3CCCC3)nc3n[nH]c(C)c3c2=N)c1 | 0.3 | 9.3 | 1 | 0.9 | 67.7*
COc1ccc(-n2cccc2/C=C2\C(=N)N3N=C(c4ccco4)SC3=NC2=O)cc1 | 0.3 | -2.5 | 1.2 | 1.1 | 74.1*
CCC(C)(C)n1nnnc1C(c1cc2cc(C)ccc2[nH]c1=O)N1CCCc2ccccc21 (stereo unspecified) | 0.3 | 6.2 | 0.6 | 0.8 | 69.6*
CN=c1scc(-c2ccc([N+](=O)[O-])cc2)n1/N=C/c1ccco1 | 1 | 0.9 | 1.3 | 1.1 | 1.8
CC1(C)Cc2ccccc2C2CC(O)C(=O)N21 (stereo unspecified) | 1.1 | -0.6 | 1.4 | 2* | -10.0
N#Cc1c(C(F)(F)F)cc(-c2ccc(Cl)c(Cl)c2)nc1SCCN1CCOCC1 | 0.9 | 11.5 | 1.2 | 1.2 | 7.1
CC1(C)Oc2ccc3ccc(=O)oc3c2C(N2CCCCC2)C1O (stereo unspecified) | 1 | 13.0 | 1.5 | 2.1* | 2.3
